These results are taken from ChEMBL document CHEMBL4725347, “Discovery of a Monoiodo Aza-BODIPY Near-Infrared Photosensitizer: in vitro and in vivo Evaluation for Photodynamic Therapy” (J Med Chem, 2020).

One may read the IC50 as the concentration needed to halve the response being measured.

Active and inactive are the calls of the source. The calls are words filed in the database; no cut-off is given here. Bounds are passed on as bounds.

Data set [1] is described as follows: Photostability of the compound in N,N-dimethylformamide assessed as compound degradation irradiated with 90 mW/cm2 light. It is filed as physicochemical.
A short description of data set [2]: Absorption property of the compound in chloroform assessed as absorption coefficient by UV-visible spectrophotometric method. The data set is classed as physicochemical. Summed up:
(§1)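 Electronic absorption spectra recorded by UV-visible spectrophotometry at room temperature. Solvents were chloroform, isopropanol, acetonitrile, DMF, and PBS buffer containing 1% Cremophor EL/1,2-propanediol (10:3, v:v). Chloroform data were referenced to the non-halogenated parent dye.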

The nature of data set [3]: Emission property of the compound in chloroform assessed as maximum emission wavelength by fluorescence spectrophotometric method. It is filed as physicochemical. Summed up:
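Fluorescence spectrum recorded in chloroform by fluorescence spectrophotometer at room temperature.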

Data set [4] in a line: Absorption property of the compound in PBS containing 1% Cremophor EL/1,2-propanediol (10:3, v:v) system assessed as absorption coefficient by UV-visible spectrophotometric method. It is filed as physicochemical. The settings on record: buffer. Summed up:
as §1

Data set [5] in a line: Absorption property of the compound in acetonitrile assessed as absorption coefficient by UV-visible spectrophotometric method. The data set is classed as physicochemical. Summed up: as §1
Data set [6] is described as follows: Absorption property of the compound in N,N-dimethylformamide assessed as absorption coefficient by UV-visible spectrophotometric method. The data set is classed as physicochemical. Put shortly:
as §1

Data set [7] in a line: Induction of singlet oxygen generation in isopropanol assessed as relative rate of DPBF degradation to MB at 1 uM irradiated with 90 mW/cm2 halogen light. It is filed as functional. Summed up: (§2)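 Singlet oxygen generation measured with 1,3-diphenylisobenzofuran (DPBF) as scavenger. The decrease in DPBF absorbance at 411 nm was monitored over time during light irradiation, and the photodegradation rate was calculated.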

Data set [8] is described as follows: Induction of singlet oxygen generation in PBS containing 1% Cremophor EL/1,2-propanediol (10:3, v:v) system assessed as relative rate of DPBF degradation to MB at 1 uM irradiated with 90 mW/cm2 halogen light. It is filed as functional. Put shortly:
as §2

Data set [9] is described as follows: Dark toxicity in human HeLa cells assessed as reduction in cell viability after 3 hrs by MTT assay. The data set is classed as cell-based. Summed up: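 Compound was formulated with Cremophor EL/1,2-propanediol in PBS, filtered, and its concentration confirmed by UV-Vis. HeLa cells in DMEM with 10% FBS at 37 °C, 5% CO2 were seeded at 3×10^3 cells/well and adhered overnight. Cells were exposed to graded concentrations for 3 h without light, incubated 24 h, then MTT 0.5 mg/mL for 4 h; formazan dissolved in DMSO, A490 read.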
On the technique in general: Formazan colour is commonly taken as a measure of viable cells.

Data set [10] can be described thus: Dark toxicity in human MCF7 cells assessed as reduction in cell viability after 3 hrs by MTT assay. The data set is classed as cell-based.
The test system of data set [11] is MCF7. Briefly: Phototoxicity against human MCF7 cells assessed as reduction in cell viability preincubated for 3 hrs followed by 54 J/cm2 light irradiation and measured after 24 hrs by MTT assay. The data set is classed as functional, cell-based. The settings on record: MCF7, light or radiation study. Put shortly:
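PS formulated in PBS containing Cremophor EL/1,2-propanediol (10:3, v:v) after THF removal, filtered, with concentration confirmed by UV-Vis. Cells were grown in DMEM with 10% FBS and seeded at 3×10^3 per well overnight. They were incubated with PS for 3 h, irradiated at λ > 590 nm, kept 24 h at 37 °C, then given MTT (0.5 mg/mL, 4 h) with DMSO solubilization and A490 read-out.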

A short description of data set [12]: Photostability of the compound in acetonitrile assessed as compound degradation irradiated with 90 mW/cm2 light. The data set is classed as physicochemical.
Data set [13] in a line: Stability of the compound in acetonitrile assessed as compound degradation under dark condition. It is filed as physicochemical.
Data set [14] concerns HeLa. Briefly: Induction of apoptosis in human HeLa cells assessed as late apoptotic cells at 40 nM preincubated for 3 hrs followed by 54 J/cm2 light irradiation and measured after 24 hrs by Annexin-V-FITC/propidium iodide staining based flow cytometry (reference value: 5.92%). The data set is classed as functional. Summed up:
(§3)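 HeLa cells in six-well plates were exposed to compound for 3 h, irradiated (λ > 590 nm), and incubated 24 h at 37 °C. Cells were then harvested, washed with PBS, and stained with annexin V-FITC/PI for 20 min at room temperature before immediate flow cytometry. Untreated, unirradiated cells served as control.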
(In general: A flow cytometer gives signals particle by particle.)

For data set [15], the system named is HeLa. The data set can be described thus: Induction of apoptosis in human HeLa cells assessed as viable cells at 200 nM preincubated for 3 hrs followed by 27 J/cm2 light irradiation and measured after 24 hrs by Annexin-V-FITC/propidium iodide staining based flow cytometry (reference value: 90.74%). It is filed as functional. The settings on record: light or radiation study, read-out: Activity. Put shortly:
as §3

Data set [16] relates to HeLa. The data set can be described thus: Induction of apoptosis in human HeLa cells assessed as early apoptotic cells at 200 nM preincubated for 3 hrs followed by 54 J/cm2 light irradiation and measured after 24 hrs by Annexin-V-FITC/propidium iodide staining based flow cytometry (reference value: 0.54%). It is filed as functional. Put shortly: as §3
In data set [17] the test system is HeLa. The data set can be described thus: Induction of apoptosis in human HeLa cells assessed as late apoptotic cells at 200 nM preincubated for 3 hrs followed by 54 J/cm2 light irradiation and measured after 24 hrs by Annexin-V-FITC/propidium iodide staining based flow cytometry (reference value: 5.92%). It is filed as functional. Put shortly: as §3
Data set [18] deals with HeLa. Briefly: Induction of reactive oxygen species generation in human HeLa cells at 0.004 to 2.5 uM incubated for 3 hrs under dark condition by confocal scanning microscopic analysis. It is filed as cell-based. The settings on record: dose 0.004-2.5 µM. Put shortly:
(§4)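 HeLa cells were exposed to 0.004, 0.02, 0.10, 0.5 or 2.5 μM for 3 h, washed, and loaded with H2DCFDA 10 μM in PBS for 20 min at 37 °C. After washing, cells in PBS were irradiated with 54 J/cm² (λ > 590 nm) or kept dark. Fluorescence was read by confocal microscopy and by plate reader (ex 485/em 538 nm).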

Data set [19] has as its system HeLa. Briefly: Induction of reactive oxygen species generation in human HeLa cells at 0.004 to 2.5 uM incubated for 3 hrs prior to H2DCFDA addition for 20 mins followed by 54 J/cm2 light irradiation by microplate reader analysis. It is filed as functional, cell-based. The settings on record: dose microM 0.004-2.5, time 3.0 hrs. Put shortly: as §4
Data set [20] is described as follows: Drug uptake in human HeLa cells xenografted Balb/c nu/nu mouse liver at 2 mg/kg, iv measured within 1 hr by fluorescence imaging analysis. The data set is classed as ADME, organism-based. The note with it: in vivo. Summed up:
(§5)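 Female Balb/c nu/nu mice bore subcutaneous HeLa tumors (5×10^6 cells, right back) and received 2 mg/kg via tail vein. Living mice were imaged under isoflurane at time points (ex 680/em 720 nm, 1 s exposure). At set times mice were euthanized and heart, liver, spleen, lungs, kidneys and tumor imaged ex vivo; ROI quantified, mean ± SD, n = 3.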

Data set [21] in a line: Drug uptake in human HeLa cells xenografted Balb/c nu/nu mouse lung at 2 mg/kg, iv measured within 1 hr by fluorescence imaging analysis. The data set is classed as ADME, organism-based. The note with it: in vivo. Summed up:
as §5
A general note: A xenograft is tissue or cells of one species grown in another, often human tumour cells in immunodeficient mice.

Data set [22] is described as follows: Drug uptake in human HeLa cells xenografted Balb/c nu/nu mouse kidney at 2 mg/kg, iv measured within 1 hr by fluorescence imaging analysis. The data set is classed as ADME, organism-based. The settings on record: in vivo. Put shortly: as §5
The test system of data set [23] is HeLa. Briefly: Antitumor activity against human HeLa cells xenografted in Balb/c nu/nu mouse assessed as tumor growth inhibition at 2 mg/kg, iv pretreated for 15 mins followed by 54 J/cm2 light irradiation for 10 mins and measured after 24 days. It is filed as functional, organism-based. Put shortly:
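Female Balb/c nu/nu mice with subcutaneous HeLa tumors (5×10^6 cells) reaching 80–100 mm³ on day 7 were randomized, n = 5 per group. Mice received 2 mg/kg by tail vein, or saline for controls. After 15 min the tumor was irradiated once with 54 J/cm² (75 W halogen lamp, >590 nm filter, 90 mW/cm², 10 min), unanaesthetized. Calipers every other day; V = 0.5×L×W²; body weight tracked.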

For `COc1ccc(C2=[N+]3C(=Nc4c(-c5ccccc5)cc(-c5ccc(OC)cc5)n4[B-]3(F)F)C(c3ccccc3)=C2I)cc1`, the Stabilty result in data set [1] was “Unstable”; in data set [12], “Stable”; in [13], “Unstable”. The Activity in data set [2] is 97000 M⁻¹ cm⁻¹; in [3], 721 nm; in data set [4] it was 34000 M⁻¹ cm⁻¹; in data set [5] it was 59300 M⁻¹ cm⁻¹; in [6], 59300 M⁻¹ cm⁻¹; in data set [14] it was 10.31%. In addition, the Activity in [16] is reported as 81.04%; in data set [17], 8.6%; in [18], “Non-Toxic”. Also, the fold change (FC) amounted to 7.3 in data set [7] and 2.4 in data set [8]. In addition, the IC50 at 3 h in data set [9] and in data set [10] was above 50 µM each time. Besides, the IC50 in data set [11] came to 0.1 µM. Besides, the viability at 0.2 µM in data set [15] is 42.9%. In addition, the result in data set [19] was Active. Besides, the Drug uptake result in data set [20], in data set [21] and in data set [22] was “Active” each time. For the same compound, in [23], the TGI entry is “Active”.
